Results published in ChEMBL document CHEMBL1177703, “Design and synthesis of novel xyloketal derivatives and their vasorelaxing activities in rat thoracic aorta and angiogenic activities in zebrafish angiogenesis screen” (J Med Chem, 2010).
Structures can show the parent of a compound that is named as a salt. Activity calls are given as the source filed them. The calls are words filed in the database; no cut-off is given here.

What was measured:
Aorta [1] = assay: Vasorelaxant activity in Sprague-Dawley rat endothelium intact thoracic aortic rings assessed as inhibition of KPSS-induced contraction; type: functional, tissue-based
In short: (§1)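 Rat thoracic aortic rings (2-3 mm) held in Krebs bicarbonate at 37 °C, pH 7.4, gassed with 95% O2/5% CO2. Endothelium accepted as intact with >80% relaxation to 1 μM ACh after 1 μM phenylephrine, and as denuded with no ACh response. Rings precontracted with KCl (30 mM intact, 25 mM denuded). Cumulative curves 0.5-200 μM, vehicle 2% DMSO, one curve per ring; EC50 derived.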

HUVEC [2] = assay: Cytotoxicity against HUVEC assessed as cell viability > 200 uM after 24 hrs by MTT assay; type: cell-based; details: human
Danio rerio [3] = species: Danio rerio; assay: Angiogenic activity in zebrafish embryo at 100 uM after 72 hrs by microscopical analysis
Aorta [4] = assay: Vasorelaxant activity in Sprague-Dawley rat endothelium denuded thoracic aortic rings assessed as inhibition of KCL-induced contraction; type: functional, tissue-based; in short: as §1
HUVEC [5] = assay: Induction of nitric oxide production in HUVEC at 20 uM after 24 hrs by griess reaction in presence of L-NAME; type: functional, cell-based; details: Homo sapiens
In short: (§2)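 HUVECs preincubated 24 h with 20 μM compound, alone or together with 100 μM L-NAME. Nitrite in 100 μL medium mixed 1:1 with Griess reagent for 15 min, absorbance read at 540 nm, quantified against a NaNO2 standard curve run with each experiment. Samples in triplicate; mean ± SD, n = 6.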

HUVEC [6] = assay: Induction of nitric oxide production in HUVEC at 20 uM after 24 hrs by griess reaction; type: functional, cell-based; details: Homo sapiens; in short: as §2
HUVEC [7] = assay: Protection against oxidatively modified low density lipoprotein-induced cell injury in HUVEC assessed as cell viability at 20 uM pretreated for 30 mins before oxLDL challenge measured after 24 hrs by MTT assay; type: functional, cell-based; details: Homo sapiens
In short: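 HUVECs pretreated 30 min with 20 μM compound, then given oxLDL (150 μg/mL) or vehicle for 24 h. MTT added and absorbance read at 570 nm after 4 h. Mean ± SD, n = 6.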

Danio rerio [8] = species: Danio rerio; assay: Angiogenic activity in zebrafish embryo after 72 hrs by microscopical analysis

EC50 (Aorta [1]) [µM]	EC50 (Aorta [4]) [µM]	SMILES	Activity (HUVEC [2])	Angiogenic activity (Danio rerio [3])	Activity (HUVEC [5])	Activity (HUVEC [6])	Activity (HUVEC [7])	Angiogenic activity (Danio rerio [8])
64	> 200	C[C@H]1CO[C@]2(C)Oc3cc(OC/C=C/c4ccccc4)c4c(c3C[C@H]12)O[C@@]1(C)OC[C@H](C)[C@H]1C4 [XYLOKETAL B CINNAMYL ETHER]	Non-toxic	–	–	–	–	–
3	10	C[C@H]1CO[C@]2(C)Oc3c(c(O)c(C(N)=O)c4c3C[C@@H]3[C@@H](C)CO[C@]3(C)O4)C[C@H]12 [XYLOKETAL B FORMAMIDE]	Non-toxic	Active	–	–	–	–
> 200	> 200	CCCCCCOc1cc2c(c3c1C[C@@H]1[C@@H](C)CO[C@]1(C)O3)C[C@@H]1[C@@H](C)CO[C@]1(C)O2 [XYLOKETAL B HEXYL ETHER]	Non-toxic	–	–	–	–	–
17	33	COc1cc2c(c3c1C[C@@H]1[C@@H](C)CO[C@]1(C)O3)C[C@@H]1[C@@H](C)CO[C@]1(C)O2 [XYLOKETAL B METHYL ETHER]	Non-toxic	Active	inactive	Active	Active	–
8	14	COC(=O)c1c(O)c2c(c3c1O[C@@]1(C)OC[C@H](C)[C@H]1C3)O[C@@]1(C)OC[C@H](C)[C@H]1C2 [XYLOKETAL B METHYL FORMATE]	Non-toxic	Active	–	–	–	–
23	22	C#CCOc1cc2c(c3c1C[C@@H]1[C@@H](C)CO[C@]1(C)O3)C[C@@H]1[C@@H](C)CO[C@]1(C)O2 [XYLOKETAL B PROPARGYL ETHER]	Non-toxic	Active	inactive	Active	Active	–
43	77	CCCOc1cc2c(c3c1C[C@@H]1[C@@H](C)CO[C@]1(C)O3)C[C@@H]1[C@@H](C)CO[C@]1(C)O2 [XYLOKETAL B PROPYL ETHER]	Non-toxic	Active	–	–	Active	–
37	80	COc1cc(OC)c2c(c1)O[C@@]1(C)OC[C@H](C)[C@H]1C2 [XYLOKETAL H DIMETHYL ESTER]	Non-toxic	–	–	–	–	–

Further lines, the compound ahead of its results:

SMILES	EC50 (Aorta [1]) [µM]	EC50 (Aorta [4]) [µM]	Activity (HUVEC [2])	Angiogenic activity (Danio rerio [3])	Activity (HUVEC [5])	Activity (HUVEC [6])	Activity (HUVEC [7])	Angiogenic activity (Danio rerio [8])
CNC(=O)c1c(O)c2c(c3c1O[C@@]1(C)OC[C@H](C)[C@H]1C3)O[C@@]1(C)OC[C@H](C)[C@H]1C2	9	15	Non-toxic	Active	–	–	–	–
COC(=O)C(C)NC(=O)c1c(O)c2c(c3c1O[C@@]1(C)OC[C@H](C)[C@H]1C3)O[C@@]1(C)OC[C@H](C)[C@H]1C2 (stereo partly drawn)	5	13	Non-toxic	Active	–	–	–	–
C[C@H]1CO[C@]2(C)Oc3c(c4c(c5c3C[C@@H]3[C@@H](C)CO[C@]3(C)O5)C[C@@H]3[C@@H](C)CO[C@]3(C)O4)C[C@H]12	12	31	Non-toxic	Active	inactive	Active	–	–
COC1(C)CCc2c(c3c(c4c2OC(C)(OC)CC4)OC(C)(OC)CC3)O1 (stereo not drawn)	65	118	Non-toxic	Active	–	–	–	–
C[C@H]1CO[C@]2(C)Oc3c(c(O)c(Cc4c(O)c5c(c6c4O[C@@]4(C)OC[C@H](C)[C@H]4C6)O[C@@]4(C)OC[C@H](C)[C@H]4C5)c4c3C[C@@H]3[C@@H](C)CO[C@]3(C)O4)C[C@H]12	87	> 200	Non-toxic	Active	–	–	–	–
CC1COC2(C)Oc3cc(O)cc(O)c3CC12 (racemic)	39	66	Non-toxic	Active	–	–	Active	–
CC1COC2(C)Oc3c(c4c(c5c3CC3C(C)COC3(C)O5)CC3C(C)COC3(C)O4)CC12 (racemic)	6	11	Non-toxic	Active	–	–	Active	–
CC1COC2(C)Oc3cc(O)c4c(c3CC12)OC1(C)OCC(C)C1C4 (racemic) [(+/-)-XYLOKETAL B]	19	41	Non-toxic	Active	–	–	Active	Dose-dependent effect
C[C@H]1CO[C@]2(C)Oc3ccc4c(c3C[C@H]12)O[C@@]1(C)OC[C@H](C)[C@H]1C4 [DEHYDROXY XYLOKETAL B]	55	72	Non-toxic	–	–	–	–	–
C[C@H]1CO[C@]2(C)Oc3cccc(O)c3C[C@H]12 [DEHYDROXY XYLOKETAL H]	128	> 200	Non-toxic	–	–	–	–	–
Cc1cc2c(c3c1C[C@@H]1[C@@H](C)CO[C@]1(C)O3)C[C@@H]1[C@@H](C)CO[C@]1(C)O2 [METHYL XYLOKETAL B]	40	52	Non-toxic	Active	inactive	Active	Active	–
C[C@H]1CO[C@]2(C)Oc3c(c(O)c(C(=O)O)c4c3C[C@@H]3[C@@H](C)CO[C@]3(C)O4)C[C@H]12 [XYLOKETAL B ACID]	> 200	> 200	Non-toxic	–	–	–	–	–
C=C=CCOc1cc2c(c3c1C[C@@H]1[C@@H](C)CO[C@]1(C)O3)C[C@@H]1[C@@H](C)CO[C@]1(C)O2 [XYLOKETAL B ALLENIC ETHER]	12	11	Non-toxic	Active	–	–	Active	–
CCCCOc1cc2c(c3c1C[C@@H]1[C@@H](C)CO[C@]1(C)O3)C[C@@H]1[C@@H](C)CO[C@]1(C)O2 [XYLOKETAL B BUTYL ETHER]	111	> 200	Non-toxic	–	–	–	–	–
